How the values were obtained:
Type in all cases: functional
Homo sapiens [1] = organism: Homo sapiens; assay: Half life during the site specific conversion to the quaternary derivative 5a in heparinized human whole blood was determined
Homo sapiens [2] = organism: Homo sapiens; assay: Half life during the site specific conversion to the quaternary derivative 5a in fresh human plasma was determined
Procedure, shortened: (§1)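 Dihydro derivative in methanol (0.2 mL of 6.25 × 10⁻⁴ M) diluted to 10 mL with 20% fresh human plasma in phosphate buffer pH 7.4. Held at 37 °C with UV scans 400–250 nm every 10 min for 2 h against a plasma/methanol reference. Oxidation to the pyridinium salt followed by loss at ~350 nm and gain at 262 nm. First-order k and t1/2 derived.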

Homo sapiens [3] = organism: Homo sapiens; assay: In vitro facile oxidative conversion to the corresponding quaternary derivative 5a in heparinized human whole blood
Rattus norvegicus [4] = organism: Rattus norvegicus; assay: Half life during the site specific conversion to the quaternary derivative 5a in rat brain homogenate was determined
Procedure, shortened: (§2)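 Rat brain (2.0 g) homogenized in 10 mL phosphate buffer pH 7.4, centrifuged, heated 50 °C for 5 min, recentrifuged, and diluted to 100 mL (2%). To 10 mL was added 0.2 mL of 6.25 × 10⁻⁴ M methanolic dihydro derivative. First-order k and t1/2 derived.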

Rattus norvegicus [5] = organism: Rattus norvegicus; assay: In vitro facile oxidative conversion to the corresponding quaternary derivative 5a in rat liver homogenate
Procedure, shortened: (§3)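 Sprague-Dawley rat liver (5.0 g) homogenized in 50 mL phosphate buffer pH 7.4, centrifuged, heated 50 °C for 5 min, recentrifuged, and diluted to 250 mL (2%). Dihydro derivative (0.2 mL of 6.25 × 10⁻⁴ M in methanol) diluted to 10 mL with homogenate. UV scans at 37 °C from 400 to 250 nm every 5 min for 1 h against a homogenate/methanol reference. First-order k and t1/2 derived.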

Rattus norvegicus [6] = organism: Rattus norvegicus; assay: In vitro facile oxidative conversion to the corresponding quaternary derivative 5a in rat brain homogenate; procedure, shortened: as §2
Homo sapiens [7] = organism: Homo sapiens; assay: In vitro facile oxidative conversion to the corresponding quaternary derivative 5a in fresh human plasma; procedure, shortened: as §1
Rattus norvegicus [8] = organism: Rattus norvegicus; assay: Half life during the site specific conversion to the quaternary derivative 5a in rat liver homogenate was determined; procedure, shortened: as §3

| SMILES | T1/2 (Homo sapiens [1]) | T1/2 (Homo sapiens [2]) | Activity (Homo sapiens [3]) | T1/2 (Rattus norvegicus [4]) | Activity (Rattus norvegicus [5]) | Activity (Rattus norvegicus [6]) | Activity (Homo sapiens [7]) | T1/2 (Rattus norvegicus [8]) |
| --- | --- | --- | --- | --- | --- | --- | --- | --- |
| CN1C=CCC(C(=O)NCCc2ccccc2)=C1 | 13.7 min | 64.2 min | 8.4 10e-4 K s-1 | 28.2 min | 8.13 10e-4 K s-1 | 4.12 10e-4 K s-1 | 1.8 10e-4 K s-1 | 14.4 min |
| CN1C=C(C(=O)NCCc2ccccc2)CC(C(=O)NCCc2ccccc2)=C1 | 234 min | – | 0.494 10e-4 K s-1 | 1370 min | – | 0.084 10e-4 K s-1 | – | – |
| CCOC(=O)C1=CN(C)C=C(C(=O)NCCc2ccccc2)C1 | 70.2 min | – | 1.13 10e-4 K s-1 | 666 min | – | 0.174 10e-4 K s-1 | – | – |
| O=C(NCCc1ccccc1)C1=CN(Cc2ccccc2)C=CC1 | 24.4 min | 156 min | 4.74 10e-4 K s-1 | 55 min | 7.5 10e-4 K s-1 | 2.1 10e-4 K s-1 | 0.74 10e-4 K s-1 | 15.3 min |

Source: ChEMBL document CHEMBL1122498, “Improved delivery through biological membranes. 11. A redox chemical drug-delivery system and its use for brain-specific delivery of phenylethylamine” (1983)
